The list is not random: actives were taken first. Their share in the collection is about 2.4%.
Neddylation inh: cullin neddylation inhibition | P61081+Q13564 | TR-FRET cullin neddylation, biochemical | inhibition, % at 25 µM | hit rate 0.58% among 360,000 | AID 651699; in the data active means inhibition above about 36%
CSN deneddyl inh: blocks human CSN-mediated cullin deneddylation; Q92905; Purified CSN, SCF-Nedd8-OG deneddylation, fluorescence polarization; inhibition, % at 12.5 µM; hit rate 0.38% among 360,000; AID 651999;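 active means pattern-corrected inhibition above about 35%, with an unprinted fluorescence ratio check between 0.5 and 1.5, limit read from the data, passing the limit was not always enough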
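Schedule: reaction 90 min, room temperature / Assay system: HEK293T-derived human Csn5 enzyme / Input: Csn5 at 0.24 nM final / Measure: inhibition of Csn5 cleavage, % / Control set: substrate-only high control, full reaction low control / Technique: fluorescence polarization of the substrate / Buffer or medium: Tris/NaCl/DTT buffer, pH 7.5 / Reagent: SCFSkp2-Nedd8OG substrate at 10 nM final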
HNF4A DNA FP: change in binding of human HNF4 alpha to DNA; P41235; HNF4a-FITC DNA binding, fluorescence polarization, 1 h; activity change, % at 10 µM; hit rate 0.3% among 360,000; AID 1224865; in the data active means activity change above about 30%, passing the limit was not always enough
Rpn11 inh: Rpn11 (human) deubiquitinase inhibition; O00487; human 26S proteasome, Ub4-pepOG fluorescence polarization; 20S core pre-blocked with epoxomicin; inhibition, % at 20 µM; hit rate 0.59% among 360,000;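 active means inhibition at 20 µM, scaled to each plate's controls, above about 33%, limit read from the data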
PREPL inhibitor: inhibits the human prolyl oligopeptidase-like enzyme; Q4J6C6; recombinant PREPL, fluorescence polarization activity-based probe; inhibition, % at 5.96 µM; hit rate 0.68% among 320,000; in the data active means inhibition above about 43%
Target sequence (Q4J6C6 whole entry, looked up): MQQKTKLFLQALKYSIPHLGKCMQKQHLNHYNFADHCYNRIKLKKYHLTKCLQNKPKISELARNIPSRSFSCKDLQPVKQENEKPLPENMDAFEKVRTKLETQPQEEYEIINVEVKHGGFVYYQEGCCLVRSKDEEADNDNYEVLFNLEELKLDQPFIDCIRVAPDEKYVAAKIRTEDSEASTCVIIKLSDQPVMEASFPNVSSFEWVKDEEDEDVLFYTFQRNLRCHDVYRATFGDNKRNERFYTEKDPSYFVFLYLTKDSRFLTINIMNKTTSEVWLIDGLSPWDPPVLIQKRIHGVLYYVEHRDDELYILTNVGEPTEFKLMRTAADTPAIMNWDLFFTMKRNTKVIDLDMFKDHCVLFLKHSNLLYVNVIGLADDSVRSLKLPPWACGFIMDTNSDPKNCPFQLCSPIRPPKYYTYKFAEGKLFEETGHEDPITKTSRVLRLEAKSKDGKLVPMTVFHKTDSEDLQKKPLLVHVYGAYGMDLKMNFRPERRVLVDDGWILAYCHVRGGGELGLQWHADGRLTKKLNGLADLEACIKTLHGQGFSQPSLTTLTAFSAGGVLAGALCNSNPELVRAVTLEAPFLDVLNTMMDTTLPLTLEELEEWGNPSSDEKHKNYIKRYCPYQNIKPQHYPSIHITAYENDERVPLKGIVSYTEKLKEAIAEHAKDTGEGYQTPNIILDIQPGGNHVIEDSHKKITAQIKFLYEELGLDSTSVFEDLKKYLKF
TbMetRS inhib: blocks T. brucei methionyl-tRNA synthetase activity; purified T. brucei MetRS, ATP depletion, Kinase-Glo luminescence; AID 624268; inhibition, % at 11.9 µM; hit rate 0.4% among 360,000;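 active means inhibition above a per-plate cutoff of the control wells' mean inhibition plus 3 SD, cut at about 5.5% in these data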
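Dosing: 11.9 µM single point; system: parasite MetRS enzyme; technique: luminescence of leftover ATP; times: 15 min enzyme-compound preincubation, 2 h reaction, 10 min detection, 25 °C; replicates: each compound tested once; read-out basis: percent inhibition relative to median high and low control wells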
Rpn11 confirm: confirmation of human proteasome Rpn11 inhibitors. hit rate 29% among 1,900. shares compounds with Rpn11 inh. inhibition, % at 20 µM. purified human 26S proteasome, Ub4-pepOG fluorescence polarization; proteasome pretreated with epoxomicin. AID 602318
MMP-2 inh: MMP-2 (human) inhibition counter-screen. hit rate 4% among 1,900. AID 602330. recombinant MMP-2, FRET peptide cleavage fluorescence. inhibition, % at 20 µM. shares compounds with Rpn11 inh;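 further: human MMP-2 activated beforehand with APMA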
Thrombin inh: counter-screen for RPN11 inhibitors: inhibition of bovine thrombin; shares compounds with Rpn11 inh; bovine thrombin cleavage of Ub4-pepOG, fluorescence polarization; inhibition, % at 20 µM; hit rate 13% among 1,900; AID 602333;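 active means mean inhibition at least 40% at 20 µM, or signal 3 deviations below plate average, so some actives read negative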
Numbers stand for hits; 0 = inactive; - = no result given; + = active, no number. Unless noted, no stated cut-off is given here; in the data, active means inhibition above about 40%; inactive means the rest.

SMILES	Neddylation inh	CSN deneddyl inh	HNF4A DNA FP	Rpn11 inh	PREPL inhibitor	TbMetRS inhib	Rpn11 confirm	MMP-2 inh	Thrombin inh
Cc1ccc2c(C(=O)CN3CCC(C(N)=O)CC3)c(C)[nH]c2c1	0	0	0	0	0	0	-	-	-
CCCCCCSc1ccc(-c2nc3ccc(Cl)cn3c2NCCCC)cc1OC	-	0	0	35.7	0	0	0	0	0
Cc1nc(C)c(C(=O)N/N=C/c2cc(Br)ccc2O)s1	0	0	0	47.1	0	0	0	0	0
COc1cc(/C=C2/C(=N)N3C(c4ccccc4)=CSC3=NC2=O)ccc1OCC(=O)O	0	0	0	0	0	0	-	-	-
CN1CCN(c2ccc3c(c2)OC[C@@H](Cc2ccccc2)NS3(=O)=O)CC1	0	0	0	-	-	0	-	-	-
O=C(Cn1c(C(F)(F)F)nc2ccccc21)N1CCCC1	0	0	0	74.8	0	0	0	0	0
O=C(Nc1ccc(F)cc1)Nc1nnc(-c2ccncc2)s1	0	0	0	65.5	0	0	41.3	0	0
CC(=O)NC(C)(c1ccccc1)c1nc(-c2ccc(F)c(Cl)c2)cs1 (centres undefined)	0	0	0	0	-	0	-	-	-
Cc1c([C@@H]2C[C@H]3CN(Cc4cccc(Cl)c4)C(=O)[C@]34CCCN24)cnn1C	0	0	0	44.6	0	0	0	0	0
Cc1ccc(S(=O)(=O)N2CCC(NC(=O)c3cccnc3)CC2)cc1Cl	0	0	0	0	0	0	-	-	-
CCCNC(=O)C1(C)CCN(C(=O)COCc2ccccc2)C1 (centres undefined)	0	0	0	0	-	0	-	-	-
CC(=O)Oc1ccc(C(=O)NCc2ccc3c(c2)OCO3)cc1	0	0	0	0	0	0	-	-	-
Cc1ccc(NS(=O)(=O)c2cccc(C(=O)N/N=C/c3c(C)nn(-c4ccccc4)c3N3CCCC3)c2)c(C)c1	-	0	0	0	0	0	-	-	-
N#C/C(=C\c1cn(CCOc2ccccc2)c2ccccc12)C(=O)NCc1ccco1	-	0	0	35.9	0	0	0	0	0
O=C(N/N=C/c1ccc(N2CCOCC2)cc1)c1ccc(O)cc1	0	0	0	0	0	0	-	-	-
COc1ccc(/C=C2\CCCC3C2=NN(C(=O)CSc2ncn[nH]2)C3c2ccc(OC)cc2)cc1 (centres undefined)	44.1	0	0	40.6	0	0	0	0	0
Cc1ccccc1CSCCNC(=O)Nc1ccccc1	0	0	0	0	0	0	-	-	-
Brc1ccc(-c2nnc3ccc(N4CCN(c5ccccc5)CC4)nn23)cc1	0	0	0	62.3	0	0	0	0	0
Cc1ccc(Cl)cc1NC(=O)c1cnn2c1NC(c1ccco1)CC2C(F)(F)F (centres undefined)	0	0	0	40.5	0	0	0	0	0
COCCc1ccc(OC2(C)CCN(Cc3cccc(OC)c3OC)C2)cc1 (centres undefined)	0	0	0	0	-	0	-	-	-
COc1cc(/C=N/Nc2ccc([N+](=O)[O-])cc2S(=O)(=O)N2CCOCC2)cc(OC)c1OC	0	0	0	43.8	0	0	0	0	0
COCCCn1c(=O)/c(=C\c2ccccc2OC(C)C)s/c1=C(/C#N)C(=O)Nc1ccc(C(=O)O)cc1	0	0	0	99.3	0	0	0	0	+
O=C(Nc1ccccc1Cl)N(Cc1nc2ccccc2c(=O)[nH]1)Cc1cccs1	0	0	0	0	0	0	-	-	-
CCN1C(=O)c2cccc3c(NC(=O)c4ccccc4)ccc1c23	0	0	0	0	0	0	-	-	-
COCCCNc1nc(N)c([N+](=O)[O-])c(NC2CCCCC2)n1	0	0	0	0	0	0	-	-	-
SMILES	Neddylation inh	CSN deneddyl inh	HNF4A DNA FP	Rpn11 inh	PREPL inhibitor	TbMetRS inhib	Rpn11 confirm	MMP-2 inh	Thrombin inh
OCc1cccc(-c2cnc3c(Nc4cccc(OC(F)(F)C(F)F)c4)nccn23)c1	0	0	0	0	-	0	-	-	-
Cc1cc(Br)ccc1OCC(=O)NNC(=O)c1ccc(NC(=O)C2CC2)cc1	0	0	0	55.2	0	0	0	0	0
COC(=O)C1=C(C)NC(=O)/C1=C\c1cc(C)n(-c2ccccc2C)c1C	0	0	0	0	0	0	-	-	-
Cn1c(=O)c2c(ncn2CC(=O)Nc2cc(S(=O)(=O)N3CCCCC3)ccc2Cl)n(C)c1=O	0	0	0	0	0	0	-	-	-
COc1ccc(N2CC(C(=O)N3CCc4ccccc43)CC2=O)cc1 (centres undefined)	0	0	0	0	0	0	-	-	-
O=C1OC(c2cccs2)=N/C1=C\c1ccc(-c2cccc(Cl)c2)o1	0	0	0	48.2	0	0	0	0	0
COc1cc2c(cc1OC)C(c1ccccc1C(F)(F)F)CC(=O)N2 (centres undefined)	0	0	0	0	0	0	-	-	-
CCN(CC)c1ccc(/C=N/NC(=O)CNC(=O)c2ccc3c(c2)OCCO3)cc1	-	0	0	0	0	0	-	-	-
CCOC(=O)Cn1c(=NC(=O)c2nc3ccccc3s2)sc2cc(S(N)(=O)=O)ccc21	0	0	0	40.6	0	0	0	0	0
Cc1ccc(N(CC(=O)NCCSCc2ccco2)S(=O)(=O)c2ccc(C)cc2)cc1	0	0	0	53.0	0	0	0	0	0
CCC(OC(=O)c1ccco1)C(=O)NCc1ccco1 (centres undefined)	0	0	0	128.5	0	0	0	0	0
Cc1cc(C)c(NC(=O)Cn2nnc(C(=O)NCCc3ccccc3)c2N)c(C)c1	0	0	0	0	0	0	-	-	-
Cc1cc(=O)[nH]c(N/N=C/c2c(O)n(-c3ccccc3)c(=O)c3ccccc23)n1	0	0	0	65.9	0	0	43.2	0	0
Cc1cc(C)n(CC(=O)NNC(=O)c2ccc(OC(F)(F)F)cc2)n1	0	0	0	0	0	0	-	-	-
COc1ccc(/C=C2\SC(N)=NC2=O)cc1Br	0	0	0	0	0	0	-	-	-
Cn1cc([C@@H]2C[C@H]3CN(Cc4cccc(Cl)c4)C(=O)[C@]34CCCN24)c2ccccc21	0	0	0	55.2	0	0	53.1	0	65.3
COc1ccc(N(C)C(=O)CC2(CC(=O)O)CCCCC2)cc1	0	0	0	57.0	0	0	0	0	0
O=C1N/C(=C/c2cccn2-c2ccccc2)C(=O)N1Cc1ccc(F)cc1	0	0	0	42.1	0	0	0	0	0
Cc1ccc(S(=O)(=O)c2c(N)n(CCC(C)C)c3nc4ccccc4nc23)cc1	-	0	0	0	0	0	-	-	-
O=C(/C=C/c1ccc(O)c(O)c1)NC(=O)c1ccccc1O	0	0	0	0	0	0	-	-	-
CCS(=O)(=O)N1N=C(c2cccs2)CC1c1cc2cc(C)ccc2nc1Cl (centres undefined)	0	0	0	64.5	0	0	0	0	0
COc1ccc(CNC(=O)COC(=O)c2cccs2)cc1	0	0	0	0	0	0	-	-	-
CCc1ccc(C(=O)NNc2ccc(Cl)cc2)cc1	0	0	0	37.2	0	0	0	0	0
CCc1ccc(OCC(=O)Nc2ccc(-c3nc4ccccc4o3)c(O)c2)cc1	0	0	0	128	0	0	0	0	0

Screening results: PubChem BioAssay, several laboratories
